Assay results as given in ChEMBL document CHEMBL4715825, “Synthesis and biological evaluations of marine oxohexadecenoic acids: PPARα/γ dual agonism and anti-diabetic target gene effects” (Eur J Med Chem, 2018).
Active and inactive are the calls of the source. The rule behind the calls is not given here.

Legend:
[1] = target: T1, Oxysterols receptor LXR-alpha (Homo sapiens) (UniProt Q13133); test: Agonist activity at recombinant human LXRalpha LBD (164 to 447 residues) expressed in African green monkey COS-1 cells at 25 to 50 uM incubated for 18 hrs by luciferase reporter gene assay; assay type: cell-based; settings: dose 25-50 µM
T1 sequence (whole entry): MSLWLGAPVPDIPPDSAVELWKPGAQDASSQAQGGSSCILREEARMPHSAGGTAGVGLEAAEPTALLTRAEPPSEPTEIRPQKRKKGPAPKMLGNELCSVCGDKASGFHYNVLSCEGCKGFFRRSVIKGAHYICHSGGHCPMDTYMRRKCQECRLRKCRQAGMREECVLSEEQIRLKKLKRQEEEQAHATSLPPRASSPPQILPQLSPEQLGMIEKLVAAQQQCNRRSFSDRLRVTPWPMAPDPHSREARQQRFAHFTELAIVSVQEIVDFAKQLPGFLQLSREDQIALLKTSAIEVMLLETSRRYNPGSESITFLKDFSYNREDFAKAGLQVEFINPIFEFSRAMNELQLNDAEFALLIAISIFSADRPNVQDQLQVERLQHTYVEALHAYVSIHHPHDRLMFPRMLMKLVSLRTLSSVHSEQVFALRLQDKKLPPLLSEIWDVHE
Outline: (§1)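 Transient Gal4 one-hybrid assay in COS-1 cells (7×10^4 per well), transfected 24 h after seeding. Plasmids were Gal4-DBD fused to the human nuclear receptor LBD, a 5×UAS-SV40 luciferase reporter and pRL-CMV Renilla control. Ligand in DMSO (final 0.1%) was added 5 h post-transfection. Dual-luciferase activity was read after 18 h, expressed as RLU, from three biological replicates in quadruplicate.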

[2] = target: T2, Peroxisome proliferator-activated receptor gamma (Homo sapiens) (UniProt P37231); test: Agonist activity at human PPARgamma in 8 day differentiated human SGBS cells assessed as decrease in CXCL1 gene expression at 25 uM incubated for 24 hrs by SYBR-green based qPCR analysis; assay type: cell-based; settings: filed as agonist
T2 sequence (whole entry): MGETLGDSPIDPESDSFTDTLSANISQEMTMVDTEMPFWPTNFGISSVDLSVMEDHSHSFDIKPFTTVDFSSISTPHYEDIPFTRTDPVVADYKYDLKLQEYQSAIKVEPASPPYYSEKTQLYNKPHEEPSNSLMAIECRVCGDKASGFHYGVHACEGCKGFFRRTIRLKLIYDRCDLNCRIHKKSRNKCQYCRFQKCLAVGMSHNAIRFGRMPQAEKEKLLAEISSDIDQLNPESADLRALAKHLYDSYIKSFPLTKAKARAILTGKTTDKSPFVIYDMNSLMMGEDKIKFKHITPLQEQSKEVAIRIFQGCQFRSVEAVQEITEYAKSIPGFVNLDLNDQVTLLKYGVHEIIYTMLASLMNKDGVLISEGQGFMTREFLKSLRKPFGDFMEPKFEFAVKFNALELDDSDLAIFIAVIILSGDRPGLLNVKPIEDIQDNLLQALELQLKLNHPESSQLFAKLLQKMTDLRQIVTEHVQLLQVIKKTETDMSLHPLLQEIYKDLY

[3] = Cytotoxicity against African green monkey COS-1 cells assessed as cell viability at EC50 concentration for PPAR activation assay by LDH assay; assay type: cell-based; settings: chlorocebus aethiops, read-out: Activity
Outline: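 Assayed in the same COS-1 cultures as the Gal4-LBD PPAR reporter assays. Lactate dehydrogenase released into the medium was measured with a commercial kit per the maker's protocol. Absorbance was read at 492/750 nm.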

[4] = test system: SGBS; test: Effect on diabetic complication pathway in 8 day differentiated human SGBS cells assessed as downregulation of TNF signalling genes at 25 uM incubated for 8 days by Illumina sequencing method; assay type: functional, cell-based
Outline: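 SGBS cells were differentiated 4 days in Quickdiff supplemented with compound:BSA or rosiglitazone, then 4 days in 3FC. Total RNA was extracted, and strand-specific TruSeq libraries were sequenced on NextSeq 500 (2×75 bp paired-end). Reads were aligned to hg19 with Tophat/Bowtie and counted as RPKM by Cufflinks. Values are log2 fold over day 0 cells, grouped into KEGG gene sets (n = 2-4).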

[5] = target: T3, Retinoic acid receptor RXR-alpha (Homo sapiens) (UniProt P19793); test: Agonist activity at recombinant human RXRalpha LBD (202 to 462 residues) expressed in African green monkey COS-1 cells at 25 to 50 uM incubated for 18 hrs by luciferase reporter gene assay; assay type: cell-based; settings: dose 25-50 µM; outline: as §1
T3 sequence (whole entry): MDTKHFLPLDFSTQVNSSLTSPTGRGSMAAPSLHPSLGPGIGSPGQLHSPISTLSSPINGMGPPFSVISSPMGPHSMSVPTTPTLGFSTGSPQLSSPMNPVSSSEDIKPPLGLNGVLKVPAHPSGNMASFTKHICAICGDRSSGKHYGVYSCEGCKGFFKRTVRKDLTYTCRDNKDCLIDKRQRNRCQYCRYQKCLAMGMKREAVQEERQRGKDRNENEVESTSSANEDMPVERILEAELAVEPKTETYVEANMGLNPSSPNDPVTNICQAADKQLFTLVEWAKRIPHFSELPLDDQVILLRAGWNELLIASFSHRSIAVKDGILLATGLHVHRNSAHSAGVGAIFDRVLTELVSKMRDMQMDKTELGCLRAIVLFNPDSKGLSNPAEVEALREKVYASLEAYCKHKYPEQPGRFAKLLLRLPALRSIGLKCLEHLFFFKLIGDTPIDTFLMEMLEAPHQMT

[6] = target: T2, Peroxisome proliferator-activated receptor gamma (Homo sapiens); test: Agonist activity at human PPARgamma in 8 day differentiated human SGBS cells assessed as increase in SLC2A4 gene expression at 25 uM incubated for 24 hrs by SYBR-green based qPCR analysis; assay type: cell-based; settings: filed as agonist
[7] = target: T4, Peroxisome proliferator-activated receptor alpha (Homo sapiens, UniProt Q07869); test: Agonist activity at recombinant human PPARalpha LBD (168 to 468 residues) expressed in African green monkey COS-1 cells incubated for 18 hrs by luciferase reporter gene assay; assay type: cell-based; outline: as §1
T4 sequence (Q07869 whole entry): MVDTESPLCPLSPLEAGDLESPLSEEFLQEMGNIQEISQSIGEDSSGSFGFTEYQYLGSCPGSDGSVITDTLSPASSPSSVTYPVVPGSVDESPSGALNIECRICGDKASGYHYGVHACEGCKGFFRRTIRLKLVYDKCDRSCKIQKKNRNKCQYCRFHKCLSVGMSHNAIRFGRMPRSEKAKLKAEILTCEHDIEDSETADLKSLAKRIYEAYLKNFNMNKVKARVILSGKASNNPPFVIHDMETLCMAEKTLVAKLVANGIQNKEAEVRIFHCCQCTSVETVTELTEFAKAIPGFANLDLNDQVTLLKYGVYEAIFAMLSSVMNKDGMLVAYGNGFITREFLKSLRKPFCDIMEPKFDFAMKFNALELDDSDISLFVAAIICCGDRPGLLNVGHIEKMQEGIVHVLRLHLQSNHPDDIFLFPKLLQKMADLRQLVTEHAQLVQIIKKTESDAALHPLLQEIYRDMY

[8] = Cytotoxicity against African green monkey COS-1 cells assessed as cell viability at EC50 concentration for PPAR activation assay by XTT assay; assay type: cell-based; settings: chlorocebus aethiops, read-out: Activity
Outline: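 Run on COS-1 cells treated in parallel with the Gal4-LBD PPAR reporter assays. Metabolic NAD(P)H flux was measured by kit XTT assay per the maker's protocol. Absorbance was read at 450/690 nm.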

For `CCCCCCCC(=O)/C=C/CCCCCC(=O)O`, the Activity [1] was “inactive”, the Activity [2] was “Active” and the viability [3] was > 95%. The Activity [4] was “Active”, the Activity [5] was “inactive” and the Activity [6] was “Active”. The EC50 [7] was 20 µM and the viability [8] was > 90%.

For `CCCCC/C=C/C(=O)CCCCCCCC(=O)O`, the Activity [1] was “inactive”, the Activity [2] was “Active” and the viability [3] was > 95%. For the same compound, the Activity [4] was “Active”, the Activity [5] was “inactive” and the Activity [6] was “Active”. The EC50 [7] was 26 µM and the viability [8] was > 90%.
